2 molecules from ChEMBL document CHEMBL3297648, “Diterpenoids from the Chinese liverwort Heteroscyphus tener and their antiproliferative effects” (J Nat Prod, 2014) can be followed below.

Assay [1] has as its system A549. Briefly: Antiproliferative activity against human A549 cells assessed as inhibition of cell viability after 24 hrs by MTT assay. The format is functional, cell-based. The following applies: A549, 24 h. The method in brief: (§1)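 Cells grown to 50–70% confluence (RWPE1 in K-SFM with pituitary extract and EGF; the other lines in RPMI 1640 with 10% FBS), 5% CO2, 37 °C. Treated for 24 h with DMSO vehicle, compounds, or cisplatin as positive control. MTT (5 mg/mL) added for 4 h, formazan dissolved in DMSO, absorbance read at 570 nm. Viability taken relative to untreated cells after blank subtraction, IC50 fitted from % viability, at least three experiments.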
On the technique in general: Tetrazolium assays rely on reduction of a dye to a coloured formazan, in cell work by metabolically active cells.

The subject of assay [2] is NCI-H292. Briefly: Antiproliferative activity against human NCI-H292 cells assessed as inhibition of cell viability after 24 hrs by MTT assay. The format is functional, cell-based. The following applies: NCI-H292, 24 h. The method in brief:
as §1

For assay [3], the system named is NCI-H1299. The assay is described as follows: Antiproliferative activity against human NCI-H1299 cells assessed as inhibition of cell viability after 24 hrs by MTT assay. The format is functional, cell-based. The following applies: NCI-H1299, 24 h. An outline of the steps: as §1
Assay [4] can be described thus: Antiproliferative activity against human RWPE1 cells assessed as inhibition of cell viability after 24 hrs by MTT assay. The format is cell-based. The following applies: RWPE-1, 24 h. The method in brief:
as §1

Assay [5] relates to NCI-H446. The assay is described as follows: Antiproliferative activity against human NCI-H446 cells assessed as inhibition of cell viability after 24 hrs by MTT assay. The format is functional, cell-based. To be noted: NCI-H446, 24 h. The method in brief:
as §1

A short description of assay [6]: Antiproliferative activity against human PC3 cells assessed as inhibition of cell viability after 24 hrs by MTT assay. The format is functional, cell-based. To be noted: PC-3, 24 h. The method in brief: as §1
Assay [7] has as its system DU-145. Briefly: Antiproliferative activity against human DU145 cells assessed as inhibition of cell viability after 24 hrs by MTT assay. The format is functional, cell-based. The following applies: DU-145, 24 h. The method in brief: as §1
Assay [8] is described as follows: Antiproliferative activity against HBE cells assessed as inhibition of cell viability after 24 hrs by MTT assay. The format is cell-based. The following applies: Homo sapiens. The method in brief: as §1
Assay [9] deals with K562. Briefly: Antiproliferative activity against human K562 cells assessed as inhibition of cell viability after 24 hrs by MTT assay. The format is functional, cell-based. The following applies: K562, 24 h. An outline of the steps:
as §1

By IC50 is commonly meant the concentration that inhibits the measured activity by half. Take `CC(C)[C@H]1CC[C@]2(C)C[C@]3(O)C(=CC(=O)[C@H]3C)[C@@H](C)CC[C@@H]12` [ANADENSIN]: the IC50 in assay [1] was greater than 40 µM; in [2], 39.9 µM; in assay [3] it was 27 µM; in assay [4], greater than 40 µM; in assay [5], greater than 40 µM; in assay [6], greater than 40 µM. For the same molecule, the IC50 in assay [7], in assay [8] and in assay [9] was greater than 40 µM each time.
Regarding `C=C[C@]1(C)CC[C@H]2[C@]3(C)CCCC(C)(C)[C@H]3[C@@H]3C[C@@]2(O1)C(=O)O3`, the half-maximal inhibitory concentration (IC50) in assay [1] is 21.5 µM; in [2], 10.7 µM; in assay [3], 21.9 µM; in [4], 26.4 µM; in assay [5], 16.7 µM; in assay [6], 20 µM. Moreover, the values for the IC50 in [7], in assay [8] and in assay [9] were 18.9 µM, 53.2 µM and 34 µM, respectively.
